In brackets after ≈: the same amount, converted by molar mass.
How the values were obtained:
Assay type in all cases: functional
[1] = tested on: Bacillus cereus; assay: Antibacterial activity against Bacillus cereus N190 after 18 hrs by agar dilution method; conditions: N190, 18 h
Summary of the method: (§1)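 Agar-dilution MIC against Gram-positive strains. Compounds in DMSO, geometric dilutions giving final 100−0.75 mg/L in Mueller Hinton agar. Strains grown 18 h at 37 °C in trypticase soy broth, diluted in sterile water, spotted by Steers inoculator (about 1000 UFC/spot). Plates incubated 18 h at 37 °C; DMSO blank; ofloxacin positive control. MIC = lowest concentration with no visible growth.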

[2] = tested on: Enterococcus casseliflavus; assay: Antibacterial activity against Enterococcus casseliflavus N487 after 18 hrs by agar dilution method; conditions: N487, 18 h; summary of the method: as §1
[3] = tested on: Staphylococcus saprophyticus; assay: Antibacterial activity against Staphylococcus saprophyticus E260 after 18 hrs by agar dilution method; conditions: E260, 18 h; summary of the method: as §1
[4] = tested on: Enterococcus faecium; assay: Antibacterial activity against Enterococcus faecium N733 after 18 hrs by agar dilution method; conditions: N733, 18 h; summary of the method: as §1
[5] = tested on: Listeria monocytogenes; assay: Antibacterial activity against Listeria monocytogenes CIP 103575 after 18 hrs by agar dilution method; conditions: CIP 103575, 18 h; summary of the method: as §1
[6] = tested on: Staphylococcus epidermidis; assay: Antibacterial activity against Staphylococcus epidermidis CIP 53124 after 18 hrs by agar dilution method; conditions: CIP 53124, 18 h; summary of the method: as §1
[7] = tested on: Enterococcus faecium; assay: Antibacterial activity against Enterococcus faecium N823 after 18 hrs by agar dilution method; conditions: N823, 18 h; summary of the method: as §1
[8] = tested on: Enterococcus casseliflavus; assay: Antibacterial activity against Enterococcus casseliflavus CIP 103018 after 18 hrs by agar dilution method; conditions: CIP 103018, 18 h; summary of the method: as §1
[9] = tested on: Streptococcus agalactiae; assay: Antibacterial activity against Streptococcus agalactiae CIP 103227 after 18 hrs by agar dilution method; conditions: ATCC 13813, 18 h; summary of the method: as §1
[10] = tested on: Staphylococcus haemolyticus; assay: Antibacterial activity against Staphylococcus haemolyticus CIP 8156 after 18 hrs by agar dilution method; conditions: CIP 8156, 18 h; summary of the method: as §1
[11] = tested on: Bacillus cereus; assay: Antibacterial activity against Bacillus cereus CIP 6624 after 18 hrs by agar dilution method; conditions: CIP 6624, 18 h; summary of the method: as §1
[12] = tested on: Enterococcus faecalis; assay: Antibacterial activity against Enterococcus faecalis CIP 104676 after 18 hrs by agar dilution method; conditions: CIP 104676, 18 h; summary of the method: as §1
[13] = tested on: Listeria monocytogenes; assay: Antibacterial activity against Listeria monocytogenes N851 after 18 hrs by agar dilution method; conditions: N851, 18 h; summary of the method: as §1
[14] = tested on: Enterococcus hirae; assay: Antibacterial activity against Enterococcus hirae CIP 5855 after 18 hrs by agar dilution method; conditions: CIP 5855, 18 h; summary of the method: as §1
[15] = tested on: Staphylococcus aureus; assay: Antibacterial activity against Staphylococcus aureus ATCC 25923 after 18 hrs by agar dilution method; conditions: ATCC 25923, 18 h; summary of the method: as §1
[16] = tested on: Staphylococcus saprophyticus; assay: Antibacterial activity against Staphylococcus saprophyticus CIP 76125 after 18 hrs by agar dilution method; conditions: CIP 76125, 18 h; summary of the method: as §1
[17] = tested on: Bacillus cereus; assay: Antibacterial activity against Bacillus cereus N258 after 18 hrs by agar dilution method; conditions: N258, 18 h; summary of the method: as §1
[18] = tested on: Corynebacterium striatum; assay: Antibacterial activity against Corynebacterium striatum N840 after 18 hrs by agar dilution method; conditions: N840, 18 h; summary of the method: as §1
[19] = tested on: Enterococcus faecalis; assay: Antibacterial activity against Enterococcus faecalis N520 after 18 hrs by agar dilution method; conditions: N520, 18 h; summary of the method: as §1
[20] = tested on: Enterococcus durans; assay: Antibacterial activity against Enterococcus durans CIP 104999 after 18 hrs by agar dilution method; conditions: CIP 104999, 18 h; summary of the method: as §1
[21] = tested on: Listeria monocytogenes; assay: Antibacterial activity against Listeria monocytogenes N836 after 18 hrs by agar dilution method; conditions: N836, 18 h; summary of the method: as §1
[22] = tested on: Enterococcus faecalis; assay: Antibacterial activity against Enterococcus faecalis N491 after 18 hrs by agar dilution method; conditions: N491, 18 h; summary of the method: as §1
[23] = tested on: Staphylococcus aureus; assay: Antibacterial activity against Staphylococcus aureus CIP 53156 after 18 hrs by agar dilution method; conditions: CIP 53156, 18 h; summary of the method: as §1
[24] = tested on: Staphylococcus lugdunensis; assay: Antibacterial activity against Staphylococcus lugdunensis ATCC 43809 after 18 hrs by agar dilution method; conditions: ATCC 43809, 18 h; summary of the method: as §1
[25] = tested on: Staphylococcus intermedius; assay: Antibacterial activity against Staphylococcus intermedius N987 after 18 hrs by agar dilution method; conditions: N987, 18 h; summary of the method: as §1
[26] = tested on: Listeria monocytogenes; assay: Antibacterial activity against Listeria monocytogenes N783 after 18 hrs by agar dilution method; conditions: N783, 18 h; summary of the method: as §1
[27] = tested on: Enterococcus faecium; assay: Antibacterial activity against Enterococcus faecium N507 after 18 hrs by agar dilution method; conditions: N507, 18 h; summary of the method: as §1
[28] = tested on: Bacillus cereus; assay: Antibacterial activity against Bacillus cereus N349 after 18 hrs by agar dilution method; conditions: N349, 18 h; summary of the method: as §1
[29] = tested on: Enterococcus faecalis; assay: Antibacterial activity against Enterococcus faecalis N518 after 18 hrs by agar dilution method; conditions: N518, 18 h; summary of the method: as §1
[30] = tested on: Mammaliicoccus sciuri; assay: Antibacterial activity against Staphylococcus sciuri N993 after 18 hrs by agar dilution method; conditions: N993, 18 h; summary of the method: as §1
[31] = tested on: Staphylococcus aureus; assay: Antibacterial activity against Staphylococcus aureus CIP 483 after 18 hrs by agar dilution method; conditions: CIP 483, 18 h; summary of the method: as §1
[32] = tested on: Enterococcus faecium; assay: Antibacterial activity against Enterococcus faecium N490 after 18 hrs by agar dilution method; conditions: N490, 18 h; summary of the method: as §1
[33] = tested on: Enterococcus faecium; assay: Antibacterial activity against Enterococcus faecium CIP 107387 after 18 hrs by agar dilution method; conditions: CIP 107387, 18 h; summary of the method: as §1
[34] = tested on: Enterococcus avium; assay: Antibacterial activity against Enterococcus avium CIP 104053 after 18 hrs by agar dilution method; conditions: CIP 104053, 18 h; summary of the method: as §1
[35] = tested on: Staphylococcus aureus; assay: Antibacterial activity against Staphylococcus aureus CIP 53154 after 18 hrs by agar dilution method; conditions: CIP 53154, 18 h; summary of the method: as §1
[36] = tested on: Enterococcus gallinarum; assay: Antibacterial activity against Enterococcus gallinarum N492 after 18 hrs by agar dilution method; conditions: N492, 18 h; summary of the method: as §1
[37] = tested on: Staphylococcus aureus; assay: Antibacterial activity against Staphylococcus aureus CIP 7625 after 18 hrs by agar dilution method; conditions: CIP 7625, 18 h; summary of the method: as §1
[38] = tested on: Enterococcus gallinarum; assay: Antibacterial activity against Enterococcus gallinarum N489 after 18 hrs by agar dilution method; conditions: N489, 18 h; summary of the method: as §1
[39] = tested on: Staphylococcus aureus; assay: Antibacterial activity against Staphylococcus aureus ATCC 9144 oxford after 18 hrs by agar dilution method; summary of the method: as §1
[40] = tested on: Staphylococcus aureus; assay: Antibacterial activity against Staphylococcus aureus CIP 5710 after 18 hrs by agar dilution method; conditions: CIP 5710, 18 h; summary of the method: as §1
[41] = tested on: Staphylococcus aureus; assay: Antibacterial activity against Staphylococcus aureus CRBIP 2121 after 18 hrs by agar dilution method; conditions: CRBIP 2121, 18 h; summary of the method: as §1
[42] = tested on: Bacillus spizizenii; assay: Antibacterial activity against Bacillus subtilis ATCC 6633 after 18 hrs by agar dilution method; conditions: ATCC 6633, 18 h; summary of the method: as §1
[43] = tested on: Enterococcus gallinarum; assay: Antibacterial activity against Enterococcus gallinarum CIP 105985 after 18 hrs by agar dilution method; conditions: CIP 105985, 18 h; summary of the method: as §1
[44] = tested on: Enterococcus faecalis; assay: Antibacterial activity against Enterococcus faecalis CIP 103214 after 18 hrs by agar dilution method; conditions: CIP 103214, 18 h; summary of the method: as §1
[45] = tested on: Listeria innocua; assay: Antibacterial activity against Listeria innocua E044 after 18 hrs by agar dilution method; conditions: E044, 18 h; summary of the method: as §1
[46] = tested on: Enterococcus faecium; assay: Antibacterial activity against Enterococcus faecium CIP 103014 after 18 hrs by agar dilution method; conditions: CIP 103014, 18 h; summary of the method: as §1

What does the source list for `CN[C@H](CC(C)C)C(=O)N[C@H]1C(=O)N[C@@H](CC(N)=O)C(=O)N[C@H]2C(=O)N[C@H]3C(=O)N[C@H](C(=O)N[C@H](C(=O)O)c4cc(O)cc(O)c4-c4cc3ccc4O)[C@H](O)c3ccc(c(Cl)c3)Oc3cc2cc(c3O[C@@H]2O[C@H](CO)[C@@H](O)[C@H](O)[C@H]2O[C@H]2C[C@](C)(N)[C@H](O)[C@H](C)O2)Oc2ccc(cc2Cl)[C@H]1O` [VANCOMYCIN]?
MIC [1]: 0.3 µM (≈ 0.435 µg/mL); MIC [2]: 2.7 µM (≈ 3.91 µg/mL); MIC [3]: 0.6 µM (≈ 0.87 µg/mL); MIC [4]: > 86 µM; MIC [5]: 0.3 µM (≈ 0.435 µg/mL); MIC [6]: 0.6 µM (≈ 0.87 µg/mL); MIC [7]: > 86 µM; MIC [8]: 2.7 µM (≈ 3.91 µg/mL); MIC [9]: 0.3 µM (≈ 0.435 µg/mL); MIC [10]: 0.6 µM (≈ 0.87 µg/mL); MIC [11]: 0.3 µM (≈ 0.435 µg/mL); MIC [12]: 5 µM (≈ 7.25 µg/mL); MIC [13]: 0.3 µM (≈ 0.435 µg/mL); MIC [14]: 0.3 µM (≈ 0.435 µg/mL); MIC [15]: 0.6 µM (≈ 0.87 µg/mL); MIC [16]: 0.6 µM (≈ 0.87 µg/mL); MIC [17]: 0.3 µM (≈ 0.435 µg/mL); MIC [18]: 0.3 µM (≈ 0.435 µg/mL); MIC [19]: 0.6 µM (≈ 0.87 µg/mL); MIC [20]: 0.3 µM (≈ 0.435 µg/mL); MIC [21]: 0.3 µM (≈ 0.435 µg/mL); MIC [22]: > 86 µM; MIC [23]: 0.3 µM (≈ 0.435 µg/mL); MIC [24]: 0.6 µM (≈ 0.87 µg/mL); MIC [25]: 0.6 µM (≈ 0.87 µg/mL); MIC [26]: 0.3 µM (≈ 0.435 µg/mL); MIC [27]: 0.6 µM (≈ 0.87 µg/mL); MIC [28]: 0.6 µM (≈ 0.87 µg/mL); MIC [29]: 0.6 µM (≈ 0.87 µg/mL); MIC [30]: 0.6 µM (≈ 0.87 µg/mL); MIC [31]: 0.6 µM (≈ 0.87 µg/mL); MIC [32]: 22 µM (≈ 31.9 µg/mL); MIC [33]: > 86 µM; MIC [34]: 0.3 µM (≈ 0.435 µg/mL); MIC [35]: 0.6 µM (≈ 0.87 µg/mL); MIC [36]: 5 µM (≈ 7.25 µg/mL); MIC [37]: 2.7 µM (≈ 3.91 µg/mL); MIC [38]: 5 µM (≈ 7.25 µg/mL); MIC [39]: 0.2 µM (≈ 0.29 µg/mL); MIC [40]: 0.6 µM (≈ 0.87 µg/mL); MIC [41]: 2.7 µM (≈ 3.91 µg/mL); MIC [42]: 0.1 µM (≈ 0.145 µg/mL); MIC [43]: 5 µM (≈ 7.25 µg/mL); MIC [44]: 1.3 µM (≈ 1.88 µg/mL); MIC [45]: 0.3 µM (≈ 0.435 µg/mL); MIC [46]: 0.3 µM (≈ 0.435 µg/mL)

— ChEMBL document CHEMBL3585281, “Antibacterial Labdane Diterpenoids from Vitex vestita” (2015)
